# Sampled rows, rich in hits. Any-hit rate of the full collection: about 3.7%.
# KCNK9 inh – KCNK9 potassium channel inhibitors, primary screen, HEK293 cells, thallium flux; B-score at 10 µM; Potassium channel subfamily K member 9 (Homo sapiens), Q9NPC2; FluxOR thallium flux fluorescence; hits give low values; 310,000 tested, 1.2% active;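 active means ratio B-score over 3 SD below the library mean, with starting fluorescence within 5 SD of its mean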;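 further: negative B-score means less thallium flux so channel inhibition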
# Target sequence (Q9NPC2 whole entry, looked up): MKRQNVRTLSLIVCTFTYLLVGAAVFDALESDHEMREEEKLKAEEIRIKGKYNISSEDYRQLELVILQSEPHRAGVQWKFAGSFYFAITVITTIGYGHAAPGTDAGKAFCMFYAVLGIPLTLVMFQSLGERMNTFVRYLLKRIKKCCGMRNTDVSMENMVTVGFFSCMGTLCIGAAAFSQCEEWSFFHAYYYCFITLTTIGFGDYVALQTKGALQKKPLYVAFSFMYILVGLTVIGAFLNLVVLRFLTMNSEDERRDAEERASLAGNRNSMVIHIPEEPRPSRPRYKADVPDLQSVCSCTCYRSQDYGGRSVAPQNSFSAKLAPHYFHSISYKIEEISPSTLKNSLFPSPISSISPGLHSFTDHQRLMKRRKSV
# hERG rescue – hERG rescue from dofetilide block, primary screen, cell-based, CHO-hERG, FluxOR thallium flux, dofetilide IC70; Voltage-gated inwardly rectifying potassium channel KCNH2 (Homo sapiens), Q12809; dofetilide IC70 present; activation (rescue from dofetilide block), less the hit threshold, % at 10 µM; 310,000 tested, 0.51% active; AID 1511, 2009;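 active means activation above the mean of controls blocked by dofetilide plus 5 SD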;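 further: thallium influx through hERG after potassium depolarization seen as dye fluorescence rise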
# Kir21 inh – inhibitors of mouse Kir2.1 inward-rectifier potassium channel. B-score at 10 µM. HEK293-Kir2.1, FluxOR thallium flux fluorescence; hits give low values. AID 1672, 2009. 310,000 tested, 0.85% active;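 active means fluorescence ratio B-score at or below minus 3 SD of library scores, with starting-brightness B-score within 2 SD, cut at about -4.2 in these data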;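 further: channel flux triggered by added potassium and thallium sulfate stimulus; B-score of peak minus minimum fluorescence over baseline after thallium stimulus; more negative B-score means stronger Kir2.1 block with less thallium influx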
# KCNQ1 act – potentiators or activators of KCNQ1 channel, primary screen, cell-based, thallium flux, high-throughput; CHO-K1 KCNQ1, thallium flux FluxOR fluorescence; hits give high values; 310,000 tested, 0.35% active; B-score at 10 µM; AID 2648, 2010; Potassium voltage-gated channel subfamily KQT member 1 (Homo sapiens), P51787;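 active means fluorescence ratio B-score, a plate-corrected score, at least three library SD, with initial intensity B-score within 5 SD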
#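 Assay system: CHO-K1 cells stably expressing KCNQ1. Medium: assay buffer for compound exposure, DMSO matched across wells. Timing: 37 °C overnight plating, 90-min dark dye load, 20-min compound pretreatment. Signal: kinetic FluxOR fluorescence, 10 s baseline plus 110 s post-stimulus.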
# KCNQ1 block – inhibitors of human KCNQ1 channel, primary screen, cell-based, thallium flux, high-throughput | CHO-K1 KCNQ1, FluxOR thallium flux fluorescence; hits give high values | 310,000 tested, 1.3% active | B-score at 10 µM | AID 2642, 2010;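 active means compounds whose thallium flux B-score, printed positive for inhibition, exceeds three library SD while starting fluorescence stays within three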;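 further: channel opened by potassium depolarization with thallium stimulus after 20 min compound exposure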
# KCNK3 inh – human KCNK3 channel inhibitors, primary screen, CHO cells, FluxOR thallium flux, B-score; Potassium channel subfamily K member 3 (Homo sapiens), O14649; FluxOR fluorescence; hits give low values; B-score at 10 µM; 340,000 tested, 0.84% active; AID 602410, 2012;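 active means B-score under library mean minus 4 SD, starting fluorescence ratio at most library mean plus 5 SD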;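 further: more negative B-score means stronger inhibition of thallium flux through KCNK3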
# An asterisk follows results filed as active; i = inactive; nt = no result given.
SMILES,KCNK9 inh,hERG rescue,Kir21 inh,KCNQ1 act,KCNQ1 block,KCNK3 inh
Cc1ccc(S(=O)(=O)N2CCOCC2)cc1NC(=O)COC(=O)CCOc1ccc(C(C)(C)C)cc1,i,-18,1.5,i,8*,i
COc1cc(NC(=O)CSc2ncnc3sc4c(c23)CCC(C)C4)c(C(=O)O)cc1OC (configuration not stated),i,51*,-0.06,39*,i,i
O=C(NCCN1CCOCC1)/C(=C/c1ccco1)NC(=O)c1ccccc1,i,-9,-0.75,i,i,i
COc1ccc(CN(Cc2cccn2C)S(=O)(=O)c2ccc(F)cc2)cc1,-6.8*,-2,1.4,i,i,i
CCC(C(=O)OCC(=O)NC(=O)NC(C)(C)C)c1ccccc1 (configuration not stated),i,-4,-0.07,i,i,i
O=C(Nc1nccs1)c1c(O)c2cccc3c2n(c1=O)CCC3,i,-4,-0.84,i,6*,nt
COc1cccc(N2CN(CCc3ccccc3)CNC2=S)c1,i,-7,2.4,i,i,i
COC(=O)CCCC1=CC2=C(c3ccccc3)C(=O)C(C)(OC(=O)C3CCCC3)C(=O)C2=CN1CCc1c[nH]c2ccccc12 (configuration not stated),i,-6,0.75,i,i,i
COc1ccc(-c2noc(CCCC(=O)N3CCN(c4cc(C)ccc4C)CC3)n2)cc1,nt,nt,nt,nt,nt,-8.8*
Cc1cc([N+](=O)[O-])nn1CC(=O)N/N=C/c1ccc(O)cc1O,i,-14,0.82,i,i,i
Cc1cc(-c2ccccc2)nc(SCc2ccc(C(=O)O)cc2)n1,i,-9,-0.16,i,i,i
CCOc1ccc(-n2cc(-c3ccccc3)c3c(=S)nc[nH]c32)cc1,i,-2,0.67,39*,i,i
COC(=O)c1cc(-c2ccc3c(c2)OCO3)nc2ccccc12,i,-4,1,i,i,i
COc1cc(NC(=O)CSc2nc(C)c(C)c(C)n2)cc(OC)c1,i,7.5*,0.23,i,i,i
O=C(O)C1CC=CCC1C(=O)NC1CCCCC1 (configuration not stated),i,-4,-0.72,i,i,i
O=C1/C(=C/c2cccc(O)c2)SC(=S)N1CC1CCCO1 (configuration not stated),i,-5,0.09,i,i,i
CCc1ccccc1C1=CC(=O)C[C@H](c2ccc(OC)cc2)C1,nt,nt,nt,nt,nt,i
O=C(/C=C/c1cccc([N+](=O)[O-])c1)c1ccc([N+](=O)[O-])o1,i,-22,-0.99,i,i,i
CC(C)(C)OC(=O)NCCc1nnc(SCc2ccccc2Cl)o1,i,-4,-5.5*,i,i,i
S=c1nc(-c2ccccc2)[nH]n1-c1ccccc1,i,15*,0.92,74*,i,i
Cc1ccc(C(=O)c2cc([N+](=O)[O-])ccc2N2CCCCC2)c(C)c1,-7.5*,-4,0.4,i,i,i
OCC1(CCCc2ccccc2)CCN(C2CCSCC2)CC1,i,-12,-0.7,i,i,i
C=CCC1(CC=C)CCCN1C(=O)c1cc(COc2ccccc2SC)on1,i,-12,0.61,i,7*,i
NS(=O)(=O)c1ccc(CNC(=O)c2ccncc2)cc1,i,-2,0.44,i,i,i
CCOP(=O)(OCC)c1nc(-c2ccc(F)cc2)oc1NCc1ccccc1,-6.6*,-11,-1.6,i,i,i
